Activity calls are given as the source filed them. The rule behind the calls is not given here.
Columns and labels:
[1] = test system: Rattus norvegicus; experiment: Antihypertensive activity in spontaneously hypertensive rats (SHR) at 5 mg/kg dose (po) after 1 h; format: functional
Outline: (§1)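 Spontaneously hypertensive rats given 5 mg/kg orally; blood pressure measured, with percentage reduction determined at 1 and 6 h after dosing.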

[2] = target: T1, Adrenergic receptor alpha-1 (Rattus norvegicus, UniProt P15823+P23944+P43140); experiment: Binding affinity for alpha-1 adrenergic receptor by displacement of [3H]-prazosin from rat brain homogenate preparation; format: tissue-based
T1 sequence (P15823 whole entry): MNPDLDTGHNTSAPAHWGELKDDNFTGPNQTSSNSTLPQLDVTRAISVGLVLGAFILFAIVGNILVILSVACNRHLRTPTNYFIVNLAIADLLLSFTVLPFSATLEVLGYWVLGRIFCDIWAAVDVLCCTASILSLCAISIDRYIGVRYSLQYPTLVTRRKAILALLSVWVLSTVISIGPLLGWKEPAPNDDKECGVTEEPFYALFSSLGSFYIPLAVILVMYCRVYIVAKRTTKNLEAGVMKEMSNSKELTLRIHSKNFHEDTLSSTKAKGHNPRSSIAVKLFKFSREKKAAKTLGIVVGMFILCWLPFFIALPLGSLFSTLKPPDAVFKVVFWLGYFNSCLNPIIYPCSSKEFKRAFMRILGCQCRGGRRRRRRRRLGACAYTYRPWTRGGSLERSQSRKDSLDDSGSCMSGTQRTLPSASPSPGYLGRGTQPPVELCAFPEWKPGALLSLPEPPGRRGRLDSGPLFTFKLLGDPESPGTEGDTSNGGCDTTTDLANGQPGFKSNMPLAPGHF
T1 sequence (P23944 whole entry): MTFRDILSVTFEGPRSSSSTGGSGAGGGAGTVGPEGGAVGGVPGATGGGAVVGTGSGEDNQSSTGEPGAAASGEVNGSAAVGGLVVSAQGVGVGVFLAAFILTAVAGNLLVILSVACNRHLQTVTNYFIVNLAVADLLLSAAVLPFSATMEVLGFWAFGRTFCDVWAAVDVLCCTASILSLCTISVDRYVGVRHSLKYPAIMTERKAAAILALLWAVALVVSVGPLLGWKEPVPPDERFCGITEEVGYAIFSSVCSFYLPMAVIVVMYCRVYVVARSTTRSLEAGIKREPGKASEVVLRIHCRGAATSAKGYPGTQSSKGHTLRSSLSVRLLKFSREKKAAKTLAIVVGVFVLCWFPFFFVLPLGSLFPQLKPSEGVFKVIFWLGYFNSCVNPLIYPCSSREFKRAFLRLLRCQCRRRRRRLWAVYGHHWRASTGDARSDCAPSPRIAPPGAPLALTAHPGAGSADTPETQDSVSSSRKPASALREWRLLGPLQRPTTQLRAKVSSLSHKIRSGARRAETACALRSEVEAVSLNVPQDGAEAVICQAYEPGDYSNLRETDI
T1 sequence (P43140 whole entry): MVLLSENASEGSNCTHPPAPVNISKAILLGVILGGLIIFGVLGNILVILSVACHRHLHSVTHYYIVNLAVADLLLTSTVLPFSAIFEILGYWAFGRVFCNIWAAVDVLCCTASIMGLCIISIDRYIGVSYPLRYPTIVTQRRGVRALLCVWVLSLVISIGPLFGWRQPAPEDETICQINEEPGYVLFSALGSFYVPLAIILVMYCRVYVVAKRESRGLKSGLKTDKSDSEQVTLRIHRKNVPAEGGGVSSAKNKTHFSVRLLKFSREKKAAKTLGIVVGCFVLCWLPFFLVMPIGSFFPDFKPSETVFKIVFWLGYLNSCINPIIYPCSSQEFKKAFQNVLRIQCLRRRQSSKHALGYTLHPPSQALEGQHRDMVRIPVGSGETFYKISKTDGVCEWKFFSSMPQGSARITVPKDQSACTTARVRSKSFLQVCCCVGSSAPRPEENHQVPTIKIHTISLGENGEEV

[3] = target: T2, Adrenergic receptor alpha-2 (Rattus norvegicus) (UniProt P22086+P19328+P22909); experiment: Binding affinity for alpha-2 adrenergic receptor by displacement of [3H]clonidine at 10e-6 M from rat brain homogenate preparation; format: tissue-based
Outline: (§2)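 Rat brain homogenate; percentage displacement of [3H]clonidine by test agent at 10⁻⁶ M; NA denotes under 50%. Mean ± SEM of at least three separate experiments, each in triplicate.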

[4] = test system: Rattus norvegicus; experiment: Antihypertensive activity in spontaneously hypertensive rats (SHR) at 5 mg/kg dose (po) after 6 h; format: functional; outline: as §1
[5] = species: Oryctolagus cuniculus; experiment: Concentration producing a 40% reduction in contractile response in rabbit pulmonary artery (Functional alpha-antagonist activity); EC40-post
[6] = species: Oryctolagus cuniculus; experiment: Concentration producing a 40% increase in [3H]- overflow in rabbit pulmonary artery (Functional alpha-antagonist activity); EC40-pre NA=indicates no activity at 10e-5 M.
[7] = target: T2, Adrenergic receptor alpha-2 (Rattus norvegicus); experiment: Binding affinity for alpha-2 adrenergic receptor by displacement of [3H]clonidine at 10e-6 M from rat brain homogenate preparation; indicates less than 50%; format: tissue-based; outline: as §2
[8] = species: Oryctolagus cuniculus; experiment: Concentration producing a 40% increase in [3H]- overflow in rabbit pulmonary artery (Functional alpha-antagonist activity)
[9] = species: Oryctolagus cuniculus; experiment: Concentration producing a 40% reduction in contractile response in rabbit pulmonary artery (Functional alpha-antagonist activity)
[10] = species: Oryctolagus cuniculus; experiment: Concentration producing a 40% increase in [3H]- overflow in rabbit pulmonary artery (Functional alpha-antagonist activity);EC40-pre, NA=indicates no activity at 10e-5 M.
[11] = species: Oryctolagus cuniculus; experiment: Concentration producing a 40% increase in [3H]- overflow in rabbit pulmonary artery (Functional alpha-antagonist activity)d; NA= indicates no activity at 10e-5 M.
[12] = target: T2, Adrenergic receptor alpha-2 (Rattus norvegicus); experiment: Binding affinity for alpha-2 adrenergic receptor by displacement of [3H]clonidine at 10e-6 M from rat brain homogenate preparation; NA=indicates less than 50%; format: tissue-based; outline: as §2

| SMILES | Ki [2] [nM] | Displacement [3] [%] | Displacement [7] [%] | Displacement [12] [%] | Reduction [1] [%] | Reduction [4] [%] | EC40 [5] [nM] | EC40 [6] | EC40 [8] [nM] | EC40 [9] [nM] | EC40 [10] | EC40 [11] |
| --- | --- | --- | --- | --- | --- | --- | --- | --- | --- | --- | --- | --- |
| COc1cc2nc(N3CCC(OCC(C)(C)OC)CC3)nc(N)c2cc1OC | 1.14 | 75.7 |  |  | 20 | 9 |  |  |  |  |  |  |
| CCCCOCCOC1CCN(c2nc(N)c3cc(OC)c(OC)cc3n2)CC1 | 1.03 | 76 |  |  | 27 | 20 |  |  |  |  |  |  |
| CCOCCOC1CCN(c2nc(N)c3cc(OC)c(OC)cc3n2)CC1 | 1.81 | 65.3 |  |  | 22 | 20 | 38 | inactive |  |  |  |  |
| COc1cc2nc(N3CCN(C(=O)c4ccco4)CC3)nc(N)c2cc1OC [PRAZOSIN] |  |  |  |  | 33 | 29 |  |  | 1300 | 4.5 |  |  |
| COc1cc2nc(N3CCC(OCC(C)(C)O)CC3)nc(N)c2cc1OC | 1.28 | 61.7 |  |  | 40 | 22 |  |  |  |  |  |  |
| COc1cc2nc(N3CCC(OCCOC4CCCC4)CC3)nc(N)c2cc1OC |  |  |  |  | 20 | 11 |  |  |  |  |  |  |
| COCCOC1CCN(c2nc(N)c3cc(OC)c(OC)cc3n2)CC1 | 2.12 | 53 |  |  | 57 | 28 |  |  |  |  |  |  |
| COc1cc2nc(N3CCC(OCCO)CC3)nc(N)c2cc1OC | 2.2 |  |  | < 50 | 8 | 10 |  |  |  |  |  |  |
| COc1cc2nc(N3CCC(OCCOC(C)C)CC3)nc(N)c2cc1OC | 0.67 | 73.4 |  |  | 26 | 15 |  |  |  |  |  |  |
| COc1cc2nc(N3CCC(OCC(C)OC)CC3)nc(N)c2cc1OC (stereo unspecified) | 1.41 | 68.7 |  |  | 34 | 16 |  |  |  |  |  |  |

Further lines, with some results ahead:

| Ki [2] [nM] | Displacement [3] [%] | Displacement [7] [%] | Displacement [12] [%] | SMILES | Reduction [1] [%] | Reduction [4] [%] | EC40 [5] [nM] | EC40 [6] | EC40 [8] [nM] | EC40 [9] [nM] | EC40 [10] | EC40 [11] |
| --- | --- | --- | --- | --- | --- | --- | --- | --- | --- | --- | --- | --- |
| 0.52 | 84.5 |  |  | CCOC(COC1CCN(c2nc(N)c3cc(OC)c(OC)cc3n2)CC1)c1ccccc1 (stereo unspecified) | 16 | 12 |  |  |  |  |  |  |
| 10 |  | < 50 |  | CCOCC(OC1CCN(c2nc(N)c3cc(OC)c(OC)cc3n2)CC1)c1ccccc1 (stereo unspecified) | 24 | 19 |  |  |  |  |  |  |
| 0.48 | 79.3 |  |  | COc1cc2nc(N3CCC(OCCOc4ccccc4)CC3)nc(N)c2cc1OC | 26 | 18 | 44 |  |  |  | inactive |  |
| 0.15 | 91 |  |  | COc1cc2nc(N3CCC(OCC(O)c4ccccc4)CC3)nc(N)c2cc1OC (stereo unspecified) | 26 | 16 |  |  |  |  |  |  |
| 0.15 | 97.5 |  |  | CCOC(C)(COC1CCN(c2nc(N)c3cc(OC)c(OC)cc3n2)CC1)c1ccccc1 (stereo unspecified) | 20 | 13 |  |  |  | 15 |  | inactive |
| 0.62 | 97 |  |  | COc1cc2nc(N3CCC(OCC(C)(O)c4ccccc4)CC3)nc(N)c2cc1OC (stereo unspecified) | 23 | 20 |  |  |  |  |  |  |
| 3.52 | 55 |  |  | COc1cc2nc(N3CCC(OCC(C)O)CC3)nc(N)c2cc1OC (stereo unspecified) | 30 | 19 |  |  |  |  |  |  |
| 0.99 | 74.3 |  |  | CCOC(C)COC1CCN(c2nc(N)c3cc(OC)c(OC)cc3n2)CC1 (stereo unspecified) | 43 | 20 |  |  |  |  |  |  |

— ChEMBL document CHEMBL1124050, “2,4-Diamino-6,7-dimethoxyquinazolines. 4. 2-[4-(substituted oxyethoxy) piperidino] derivatives as alpha 1-adrenoceptor antagonists and antihypertensive agents” (J Med Chem, 1988)
